Values after ≈ are worked out from the molar mass of the structure shown. Active and inactive are the calls of the source. The rule behind the calls is not given here.
Tests used:
Format in all cases: functional
[1] = test system: Mycobacterium tuberculosis; test: Antimycobacterial activity against isoniazid-resistant Mycobacterium tuberculosis ATCC 35822 after 7 days by resazurin microtitre assay
In short: (§1)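 REMA MIC. Strains kept on Ogawa-Kudoh medium 14 days at 37 °C. Suspension vortexed and adjusted to McFarland tube 1 (3.2 × 10^6 cfu/mL), then diluted 1:20 in Middlebrook 7H9 with 10% OADC and glycerol. Compounds tested from 100 ug/mL down to 0.19 ug/mL. Incubated 7 days at 37 °C, resazurin added, 2 more days at 37 °C; colour change read.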

[2] = test system: Mycobacterium tuberculosis; test: Antimycobacterial activity against rifampicin-resistant Mycobacterium tuberculosis ATCC 35338 after 7 days by resazurin microtitre assay; in short: as §1
[3] = test system: Mycobacterium tuberculosis; test: Antimycobacterial activity against rifampicin-resistant Mycobacterium tuberculosis; in short: as §1

Row | Compound | MIC [1] | MIC [2] | MIC ([1]; ATCC 35822, 168 h) | MIC ([2]; ATCC 35338, 168 h) | MIC [3]
1 | CC1(C)CCc2c(c3ccccc3c3nc(-c4cnc5ccccc5c4)[nH]c23)O1 | inactive | inactive |  |  | 
2 | CC1(C)CCc2c(c3ccccc3c3nc(-c4cccc([N+](=O)[O-])c4)[nH]c23)O1 | inactive | inactive |  |  | 
3 | CC1(C)CCc2c(c3ccccc3c3nc(-c4ccccc4[N+](=O)[O-])[nH]c23)O1 |  |  | 16.7 µM (≈ 6.24 µg/mL) | 33.5 µM (≈ 12.5 µg/mL) | 
4 | CC1(C)CCc2c(c3ccccc3c3nc(-c4ccc([N+](=O)[O-])cc4)[nH]c23)O1 |  | inactive | 4.2 µM (≈ 1.57 µg/mL) |  | 
5 | C=CCC1Cc2c(c3ccccc3c3nc4ccccc4nc23)OC1(C)C (stereo not given) |  |  |  |  | 0.78 µg/mL (≈ 2.2 µM)
6 | CC1(C)CCc2c(c3ccccc3c3nc(-c4ccccc4)[nH]c23)O1 |  |  | 38 µM (≈ 12.5 µg/mL) | > 304 µM | 
7 | CC1(C)Cc2c(c3ccccc3c3nc(-c4ccccc4)[nH]c23)O1 |  |  | > 318 µM | 318 µM (≈ 100 µg/mL) | 
8 | CC1(C)CCc2c(c3ccccc3c3nc(-c4cccc(C(F)(F)F)c4)[nH]c23)O1 |  |  | 4 µM (≈ 1.59 µg/mL) | 4 µM (≈ 1.59 µg/mL) | 
9 | CC1(C)CCc2c(c3ccccc3c3nc(-c4ccccc4C#N)oc23)O1 |  |  | 17.6 µM (≈ 6.24 µg/mL) | 17.6 µM (≈ 6.24 µg/mL) | 
10 | Cc1ccc(-c2nc3c(o2)c2c(c4ccccc43)OC(C)(C)C2)cc1 |  |  | > 304 µM |  | 
11 | NNC(=O)c1ccncc1 [ISONIAZID] |  |  | 7.3 µM (≈ 1 µg/mL) | ≤ 0.4 µM | 
12 | CO[C@H]1/C=C/O[C@@]2(C)Oc3c(C)c(O)c4c(O)c(c(/C=N/N5CCN(C)CC5)c(O)c4c3C2=O)NC(=O)/C(C)=C\C=C\[C@H](C)[C@H](O)[C@@H](C)[C@@H](O)[C@@H](C)[C@H](OC(C)=O)[C@@H]1C [RIFAMPIN] |  |  | ≤ 0.1 µM | > 4.8 µM | 
13 | CC1(C)CCc2c(c3ccccc3c3nc(-c4ccccn4)[nH]c23)O1 |  |  | 19 µM (≈ 6.26 µg/mL) | 19 µM (≈ 6.26 µg/mL) | 
14 | CC1(C)CCc2c(c3ccccc3c3nc(-c4ccc(C#N)cc4)[nH]c23)O1 | inactive | inactive |  |  | 
15 | CC1(C)CCc2c(c3ccccc3c3nc(-c4cccc(Br)c4)[nH]c23)O1 |  |  | 15.3 µM (≈ 6.23 µg/mL) | 15.3 µM (≈ 6.23 µg/mL) | 
16 | C=CCC1=C(O)C(=O)c2ccccc2C1=O |  |  | 467 µM (≈ 100 µg/mL) | 117 µM (≈ 25 µg/mL) | 
17 | CC1(C)CCc2c(c3ccccc3c3nc(-c4ccc(C(F)(F)F)cc4)[nH]c23)O1 | inactive | inactive |  |  | 

Row | Compound | MIC [1] | MIC [2] | MIC ([1]; ATCC 35822, 168 h) | MIC ([2]; ATCC 35338, 168 h) | MIC [3]
18 | CC1Cc2c(c3ccccc3c3nc(-c4ccc([N+](=O)[O-])cc4)oc23)O1 (stereo not given) |  |  | > 289 µM | 289 µM (≈ 100 µg/mL) | 
19 | CC1(C)CCc2c(c3ccccc3c3nc(-c4cccnc4)[nH]c23)O1 | inactive | inactive |  |  | 
20 | CC1(C)CCc2c(c3ccccc3c3nc(-c4cc5ccccc5cn4)[nH]c23)O1 |  |  | ≤ 2 µM | ≤ 2 µM | 
21 | CC1(C)CCc2c(c3ccccc3c3nc(-c4cccc(C#N)c4)[nH]c23)O1 | inactive | inactive |  |  | 
22 | CC1(C)CCc2c(c3ccccc3c3nc(-c4ccc(Br)cc4)[nH]c23)O1 | inactive | inactive |  |  | 
23 | CC1(C)CCc2c(c3ccccc3c3nc(-c4cccc(C#N)c4)oc23)O1 |  |  | 17.6 µM (≈ 6.24 µg/mL) | 17.6 µM (≈ 6.24 µg/mL) | 
24 | CC1(C)Cc2c(c3ccccc3c3nc(-c4ccc([N+](=O)[O-])cc4)oc23)O1 |  |  | > 278 µM |  | 
25 | CC1(C)CCc2c(c3ccccc3c3nc(-c4ccc(C#N)cc4)oc23)O1 |  |  | 8.8 µM (≈ 3.12 µg/mL) | 4.4 µM (≈ 1.56 µg/mL) | 
26 | COc1ccccc1-c1nc2c([nH]1)c1c(c3ccccc32)OC(C)(C)CC1 |  |  | 17.4 µM (≈ 6.24 µg/mL) | 17.4 µM (≈ 6.24 µg/mL) | 
27 | CC1CC2=C(O1)c1ccccc1C(=O)C2=O (stereo not given) | inactive | inactive |  |  | 
28 | Cc1ccc(-c2nc3c([nH]2)c2c(c4ccccc43)OC(C)(C)C2)cc1 |  |  | > 304 µM | 304 µM (≈ 100 µg/mL) | 
29 | CC1(C)CCc2c(c3ccccc3c3nc(-c4ccccc4Br)[nH]c23)O1 |  |  | 15.3 µM (≈ 6.23 µg/mL) | 15.3 µM (≈ 6.23 µg/mL) | 
30 | CC1(C)CCc2c(c3ccccc3c3nc(-c4ccc(F)cc4)[nH]c23)O1 |  |  | 18 µM (≈ 6.24 µg/mL) | 18 µM (≈ 6.24 µg/mL) | 
31 | CC1(C)CCc2c(c3ccccc3c3nc(-c4cccc(F)c4)[nH]c23)O1 |  |  | 18 µM (≈ 6.24 µg/mL) | 18 µM (≈ 6.24 µg/mL) | 
32 | CC1(C)CCc2c(c3ccccc3c3nc(-c4ccccc4C(F)(F)F)[nH]c23)O1 |  |  | 4 µM (≈ 1.59 µg/mL) | 2 µM (≈ 0.793 µg/mL) | 
33 | CC1(C)CCc2c(c3ccccc3c3nc(-c4ccc(Cl)cc4)[nH]c23)O1 |  |  | 17.2 µM (≈ 6.24 µg/mL) | 17.2 µM (≈ 6.24 µg/mL) | 
34 | Cc1ccccc1-c1nc2c([nH]1)c1c(c3ccccc32)OC(C)(C)CC1 |  |  | 4.5 µM (≈ 1.54 µg/mL) | 4.5 µM (≈ 1.54 µg/mL) | 
